# Activity calls are given as the source filed them. No cut-off for these calls is given here.
# Columns and labels:
# [1] = test system: Toxoplasma gondii; experiment: Antimicrobial activity against Toxoplasma gondii infected in HFF after 8 days by plaque assay; assay type: functional, organism-based; conditions: 192 h
# [2] = test system: Toxoplasma gondii; experiment: Antimicrobial activity against Toxoplasma gondii RH infected in HFF assessed as inhibition of parasite replication at 10 to 25 uM after 28 hrs by immunofluorescence assay; assay type: functional, organism-based
# In short: (§1)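 Human fibroblast (HFF) cultures infected with intracellular T. gondii were exposed to compound in DMSO, with DMSO-only controls. They were fixed 28 h after infection for immunofluorescence. Parasite subpellicular microtubules were stained green, with host microtubules or parasite surface antigen P30/SAG1 in red and DNA in blue. Matched phase-contrast images were taken, and parasites per vacuole were scored.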
# [3] = test system: Toxoplasma gondii; experiment: Antimicrobial activity against Toxoplasma gondii RH infected in HFF assessed as inhibition of parasite growth at 10 to 25 uM after 28 hrs by immunofluorescence assay; assay type: functional, organism-based; in short: as §1
# [4] = test system: HFF; experiment: Cytotoxicity against HFF assessed as cell vacuolation at 30 uM after 17 hrs by MTS assay; assay type: cell-based; conditions: human
# [5] = test system: Toxoplasma gondii RH; experiment: Inhibition of tubulin in Toxoplasma gondii RH infected in HFF assessed as microtubules disruption at 10 to 25 uM after 28 hrs by immunofluorescence assay; in short: as §1
# [6] = test system: Toxoplasma gondii RH; experiment: Inhibition of tubulin in Toxoplasma gondii RH infected in HFF assessed as microtubules disruption at 0.5 uM after 28 hrs by immunofluorescence assay
# In short: (§2)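 Human foreskin fibroblast (HFF) cultures infected with intracellular Toxoplasma were treated for 28 h with 0.5 µM compound in DMSO, with DMSO vehicle as control. Read-out was immunofluorescence: host cell microtubules in red, parasite subpellicular microtubules/tubulin in green, and host and parasite DNA in blue. Microtubules were scored as filamentous linear arrays or as diffuse staining, with matched phase-contrast images.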
# [7] = test system: Toxoplasma gondii; experiment: Antimicrobial activity against Toxoplasma gondii RH infected in HFF assessed as inhibition of parasite replication at 0.5 uM after 28 hrs by immunofluorescence assay; assay type: functional, organism-based
# [8] = test system: HFF; experiment: Cytotoxicity against HFF assessed as reduction of cell viability at 0.5 uM after 17 hrs by MTS assay; assay type: cell-based; conditions: human
# In short: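 Host HFF cells were treated for 17 h with compound at 0.5 µM or 30 µM. Viable cells were quantified by tetrazolium dye (MTS, CellTiter reagent) assay.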
# [9] = target: Tubulin (Homo sapiens) (UniProt P68371+Q9H4B7+P0DPH7+P68366+Q13509+Q71U36+P04350+Q3ZCM7+P07437+P68363+Q9BQE3+Q6PEY2+Q13885+Q9BVA1+Q9BUF5); experiment: Inhibition of tubulin in HFF assessed as microtubules disruption at 0.5 uM after 28 hrs by immunofluorescence assay; in short: as §2
# [10] = test system: HFF; experiment: Cytotoxicity against HFF assessed as assessed as reduction of cell viability at 30 uM after 17 hrs by MTS assay; assay type: cell-based; conditions: human
structure (smiles),measurement,setting,value
CCCN(CCC)c1c([N+](=O)[O-])cc(S(=O)(=O)Nc2ccc(O)cc2)cc1[N+](=O)[O-],IC50,[1],2.6 µM
CC(C)CN(CC(C)C)c1c([N+](=O)[O-])cc(S(N)(=O)=O)cc1[N+](=O)[O-],IC50,[1],0.35 µM
CCCN(CCC)c1c([N+](=O)[O-])cc(S(=O)(=O)Nc2ccccc2)cc1[N+](=O)[O-],IC50,[1],6.7 µM
CCCN(CCC)c1c([N+](=O)[O-])cc(S(=O)(=O)NCCO)cc1[N+](=O)[O-],IC50,[1],26 µM
CCCN(CCC)c1c([N+](=O)[O-])cc(C(F)(F)F)cc1[N+](=O)[O-] [TRIFLURALIN],IC50,[1],0.65 µM
NS(=O)(=O)c1cc([N+](=O)[O-])c(N(CCCl)Cc2ccccc2)c([N+](=O)[O-])c1,IC50,[1],0.85 µM
Cc1ccc(CN(Cc2ccc(C)cc2)c2c([N+](=O)[O-])cc(S(N)(=O)=O)cc2[N+](=O)[O-])cc1,inhibition,[2],Active
same,inhibition,[3],Active
same,Activity,[4],Toxic
same,inhibition,[5],inactive
CCCN(CCC)c1c([N+](=O)[O-])cc([N+](=O)[O-])cc1C(F)(F)F,IC50,[1],7.8 µM
NS(=O)(=O)c1cc([N+](=O)[O-])c(N(CC2CCCCC2)CC2CCCCC2)c([N+](=O)[O-])c1,inhibition,[2],Active
same,inhibition,[3],Active
same,inhibition,[5],inactive
CCCN(CCC)c1c([N+](=O)[O-])cc(C(F)(F)F)c(N)c1[N+](=O)[O-],inhibition,[6],Active
same,IC50,[1],0.036 µM
same,inhibition,[7],Active
same,Activity,[8],Non-toxic
same,Activity,[9],Non-toxic
CCN(CC)c1c([N+](=O)[O-])cc(C(F)(F)F)c(N)c1[N+](=O)[O-] [DINITRAMINE],IC50,[1],0.07 µM
NS(=O)(=O)c1cc([N+](=O)[O-])c(N(CCCCl)Cc2ccccc2)c([N+](=O)[O-])c1,IC50,[1],2.6 µM
NS(=O)(=O)c1cc([N+](=O)[O-])c(N(Cc2ccccc2)CC2CC2)c([N+](=O)[O-])c1,IC50,[1],2.1 µM
CCCN(CCC)c1c([N+](=O)[O-])cc(S(N)(=O)=O)cc1[N+](=O)[O-] [ORYZALIN],IC50,[1],0.25 µM
NS(=O)(=O)c1cc([N+](=O)[O-])c(N(Cc2ccccc2)Cc2ccccc2)c([N+](=O)[O-])c1,inhibition,[2],Active
same,inhibition,[3],Active
same,inhibition,[5],inactive
CCCN(CCC)c1c(C#N)cc(S(N)(=O)=O)cc1C#N,IC50,[1],4.8 µM
CCCCN(CCCC)c1c([N+](=O)[O-])cc(S(N)(=O)=O)cc1[N+](=O)[O-],IC50,[1],1.1 µM
CCCCN(CCCC)c1c([N+](=O)[O-])cc(C(F)(F)F)c(N)c1[N+](=O)[O-],IC50,[1],0.51 µM
CCCN(CCC)c1c([N+](=O)[O-])cc(S(=O)(=O)N(C)C)cc1[N+](=O)[O-],IC50,[1],3.4 µM
NS(=O)(=O)c1cc([N+](=O)[O-])c(N(CCc2ccccc2)CCc2ccccc2)c([N+](=O)[O-])c1,inhibition,[2],Active
same,inhibition,[3],Active
same,Activity,[4],Toxic
same,Activity,[10],Toxic
same,inhibition,[5],inactive
